{"source": "ChEMBL document CHEMBL4402582", "about": "“Garcinoic Acid Is a Natural and Selective Agonist of Pregnane X Receptor” (J Med Chem, 2020)", "key": {"[1]": {"system": "Mus musculus", "assay": "Induction of PXR protein expression in C57BL/6 mouse hepatic parenchyma assessed as induction of localization of PXR protein at hepatocytes around centro-lobular veins at 25 mg dosed as oral gavage as single bolus and measured after 24 hrs by IHC analysis relative to control", "type": "functional, organism-based", "summary_of_the_method": "(§1)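 Male C57BL/6 mice, 6–7 weeks old, three per group. Single oral gavage bolus (5–25 mg) in olive oil; vehicle controls; killed at 24 h. Liver and gut formalin-fixed, paraffin-embedded; 4 μm sections stained with H&E. PXR IHC with polyclonal antibody at 1:200 on an automated stainer with polymer detection.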"}, "[2]": {"target": "T1, PXR (Nuclear receptor subfamily 1 group I member 2) (Homo sapiens, UniProt O75469)", "T1 sequence (O75469 whole entry)": "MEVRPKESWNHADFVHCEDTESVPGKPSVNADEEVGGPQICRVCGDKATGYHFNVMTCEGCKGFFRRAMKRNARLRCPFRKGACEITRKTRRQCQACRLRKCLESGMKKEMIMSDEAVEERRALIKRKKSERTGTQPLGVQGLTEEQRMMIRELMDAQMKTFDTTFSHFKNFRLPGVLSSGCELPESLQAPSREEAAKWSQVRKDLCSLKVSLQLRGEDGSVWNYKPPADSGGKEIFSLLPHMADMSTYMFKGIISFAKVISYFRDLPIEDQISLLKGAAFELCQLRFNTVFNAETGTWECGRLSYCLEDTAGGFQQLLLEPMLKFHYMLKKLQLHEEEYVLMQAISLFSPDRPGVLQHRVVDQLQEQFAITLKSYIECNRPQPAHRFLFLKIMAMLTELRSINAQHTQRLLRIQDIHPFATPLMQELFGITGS", "assay": "Agonist activity at His-tagged PXR-LBD/SRC-1p (unknown origin) expressed in Escherichia coli BL21(DE3) by coactivator recruitment based Alpha-screen assay relative to T0901317", "conditions": "read-out: Efficacy"}, "[3]": {"assay": "Toxicity in C57BL/6 mouse assessed as effect on animal behavior at <=25 mg dosed as oral gavage as single bolus and measured after 24 hrs relative to control", "type": "organism-based", "conditions": "in vivo", "summary_of_the_method": "(§2)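 Male C57BL/6 mice, 6–7 weeks old, three per group. Single oral gavage bolus of 5, 10, 25, 50 or 100 mg in olive oil vehicle. Observed at 24 h for mortality, gross appearance and behavior, then post-mortem examination of liver and main organs.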"}, "[4]": {"target": "T2, Oxysterols receptor LXR-beta (Homo sapiens) (UniProt P55055)", "T2 sequence (whole entry)": "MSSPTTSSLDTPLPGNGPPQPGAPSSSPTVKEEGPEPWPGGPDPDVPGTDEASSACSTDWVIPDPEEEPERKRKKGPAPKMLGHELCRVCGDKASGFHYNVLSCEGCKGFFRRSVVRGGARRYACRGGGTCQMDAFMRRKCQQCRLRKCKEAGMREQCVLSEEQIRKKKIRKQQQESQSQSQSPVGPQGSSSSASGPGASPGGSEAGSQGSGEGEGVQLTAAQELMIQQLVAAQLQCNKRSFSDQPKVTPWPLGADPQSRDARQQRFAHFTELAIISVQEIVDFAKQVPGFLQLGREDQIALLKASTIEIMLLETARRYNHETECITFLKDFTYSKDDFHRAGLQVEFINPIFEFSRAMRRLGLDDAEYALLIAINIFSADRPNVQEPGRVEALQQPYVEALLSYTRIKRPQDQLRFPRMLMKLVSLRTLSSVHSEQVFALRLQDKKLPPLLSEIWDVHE", "assay": "Agonist activity at LXR-beta (unknown origin) at 10 uM by coactivator recruitment based Alpha-screen assay"}, "[5]": {"target": "T3, Nuclear receptor subfamily 1 group I member 2 (Homo sapiens, UniProt O75469)", "T3 sequence (O75469 whole entry)": "T1 sequence (O75469 whole entry)", "assay": "Agonist activity at PXR in human HepaRG cells assessed as reversion of PXR antagonist sulforaphane-induced suppression of CYP3A4 expression at 10 uM incubated for 24 hrs by immunoblot analysis", "type": "cell-based"}, "[6]": {"system": "Mus musculus", "assay": "Induction of PXR mRNA expression in C57BL/6 mouse intestine at 5 to 25 mg dosed as oral gavage as single bolus and measured after 24 hrs relative to control", "type": "functional, organism-based", "summary_of_the_method": "(§3)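 Male C57BL/6 mice, 6–7 weeks old, three per group. Single oral gavage bolus of 5, 10 or 25 mg in olive oil vehicle; vehicle-only controls. Killed at 24 h. Tissue PXR mRNA measured; PXR, CYP3A11 and MDR1 protein measured by immunoblot.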"}, "[7]": {"target": "T3, Nuclear receptor subfamily 1 group I member 2", "assay": "Agonist activity at PXR in human HT29 cells assessed as increase in PXR protein expression at 1 to 25 uM incubated for 24 hrs by immunoblot analysis", "type": "cell-based"}, "[8]": {"assay": "Toxicity in C57BL/6 mouse assessed as induction of organ damage at <=25 mg dosed as oral gavage as single bolus and measured after 24 hrs relative to control", "type": "organism-based", "conditions": "in vivo", "summary_of_the_method": "as §2"}, "[9]": {"target": "T3, Nuclear receptor subfamily 1 group I member 2", "assay": "Agonist activity at PXR in human HT29-MTX cells assessed as increase in CYP3A4 protein expression at 1 to 25 uM incubated for 24 hrs by immunoblot analysis", "type": "cell-based"}, "[10]": {"target": "T3, Nuclear receptor subfamily 1 group I member 2", "assay": "Agonist activity at PXR in human HepG2 cells transfected with PXR siRNA at 10 to 50 uM incubated for 24 hrs", "type": "cell-based", "conditions": "hepg2, 24 h", "summary_of_the_method": "(§4)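 HepG2 cells reverse-transfected with PXR siRNA using lipofectamine RNAiMAX; after 24 h silencing, treated with compound for a further 24 h. PXR and CYP3A4 transcription responses measured.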"}, "[11]": {"system": "Mus musculus", "assay": "Induction of PXR-dependent CYP3A11 protein expression in C57BL/6 mouse liver at 5 to 25 mg dosed as oral gavage as single bolus and measured after 24 hrs relative to control", "type": "functional, organism-based", "summary_of_the_method": "as §3"}, "[12]": {"system": "Mus musculus", "assay": "Induction of PXR mRNA expression in C57BL/6 mouse liver at 5 to 25 mg dosed as oral gavage as single bolus and measured after 24 hrs relative to control", "type": "functional, organism-based", "summary_of_the_method": "as §3"}, "[13]": {"system": "Mus musculus", "assay": "Induction of PXR protein expression in C57BL/6 mouse intestine assessed as induction of localization of PXR protein at villous epithelium at 5 to 25 mg dosed as oral gavage as single bolus and measured after 24 hrs by IHC analysis relative to control", "type": "functional, organism-based", "summary_of_the_method": "as §1"}, "[14]": {"system": "HepG2", "assay": "Effect on alpha-tocopherol level in human HepG2 cells at 25 uM", "type": "functional, cell-based"}, "[15]": {"system": "Mus musculus", "assay": "Induction of PXR protein expression in C57BL/6 mouse hepatic parenchyma assessed as induction of localization of PXR protein at sinusoidal endothelial cells at 5 to 25 mg dosed as oral gavage as single bolus and measured after 24 hrs by IHC analysis relative to control", "type": "functional, organism-based", "summary_of_the_method": "as §1"}, "[16]": {"assay": "Toxicity in C57BL/6 mouse assessed as effect on gross appearance at <=25 mg dosed as oral gavage as single bolus and measured after 24 hrs relative to control", "type": "organism-based", "conditions": "in vivo", "summary_of_the_method": "as §2"}, "[17]": {"target": "T3, Nuclear receptor subfamily 1 group I member 2", "assay": "Agonist activity at PXR in human HepG2 cells transfected with PXR siRNA assessed as induction of CYP3A4 expression at 10 to 50 uM incubated for 24 hrs", "type": "cell-based", "conditions": "hepg2, 24 h", "summary_of_the_method": "as §4"}, "[18]": {"target": "T3, Nuclear receptor subfamily 1 group I member 2", "assay": "Agonist activity at PXR in human HT29-MTX cells assessed as increase in PXR protein expression at 1 to 25 uM incubated for 24 hrs by immunoblot analysis", "type": "cell-based"}, "[19]": {"target": "T3, Nuclear receptor subfamily 1 group I member 2", "assay": "Agonist activity at PXR in human HepG2 cells assessed as stimulation of CYP450-mediated alpha-tocopherol metabolites production at 25 uM", "type": "cell-based", "conditions": "hepg2, 25 µM"}}, "note": "Calls of active or inactive are those of the source. The calls are words filed in the database; no cut-off is given here."}
{"compound": "C/C(=C\\CC/C(C)=C/CC[C@]1(C)CCc2cc(O)cc(C)c2O1)CC/C=C(\\C)C(=O)O", "values": [{"measurement": "Activity", "setting": "[1]", "result": "Active"}, {"measurement": "Emax", "setting": "[2]", "result": 103, "unit": "%"}, {"measurement": "Activity", "setting": "[3]", "result": "Non-Toxic"}, {"measurement": "Activity", "setting": "[4]", "result": "inactive"}, {"measurement": "Activity", "setting": "[5]", "result": "Active"}, {"measurement": "Activity", "setting": "[6]", "result": "Dose-dependent effect"}, {"measurement": "Activity", "setting": "[7]", "result": "Active"}, {"measurement": "Activity", "setting": "[8]", "result": "Non-Toxic"}, {"measurement": "Activity", "setting": "[9]", "result": "Active"}, {"measurement": "Activity", "setting": "[10]", "result": "Not Active"}, {"measurement": "Activity", "setting": "[11]", "result": "Active"}, {"measurement": "Activity", "setting": "[12]", "result": "Dose-dependent effect"}, {"measurement": "Activity", "setting": "[13]", "result": "Active"}, {"measurement": "Activity", "setting": "[14]", "result": "inactive"}, {"measurement": "Activity", "setting": "[15]", "result": "Active"}, {"measurement": "Activity", "setting": "[16]", "result": "Non-Toxic"}, {"measurement": "Activity", "setting": "[17]", "result": "Not Active"}, {"measurement": "Activity", "setting": "[18]", "result": "Active"}, {"measurement": "Activity", "setting": "[19]", "result": "Active"}]}
